Assay results taken from ChEMBL document CHEMBL1141747, “New bisbenzylisoquinolines, fatty acid amidic aporphines, and a protoberberine from Formosan Cocculus orbiculatus” (J Nat Prod, 2005).
≈ marks a conversion by molar mass, not a printed value.

Key:
HepG2 = test: Cytotoxicity against human HepG2 cells; format: functional, cell-based
[1] = Cytotoxicity against human Hep3B cells; format: functional, cell-based, Hep 3B2
MCF7 = test: Cytotoxicity against human MCF7 cells; format: functional, cell-based
MDA-MB-231 = test: Cytotoxicity against human MDA-MB-231 cells; format: functional, cell-based
NUGC-3 [2] = test: Cytotoxicity against human NUGC3 cells at 20 ug/mL; format: functional
Summary of the method: (§1)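 Samples were tested on the cells at two fixed concentrations, 20 and 4 µg/mL. The value is reported as percent inhibition at each concentration.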

NUGC-3 [3] = test: Cytotoxicity against human NUGC3 cells at 4 ug/mL; format: functional; summary of the method: as §1
[4] = Cytotoxicity against human HONE1 cells at 20 ug/mL; format: functional; summary of the method: as §1
[5] = Cytotoxicity against human HONE1 cells at 4 ug/mL; format: functional; summary of the method: as §1
P388 = test: Antitumor activity against mouse P388 cells xenografted in mouse; format: functional

SMILES | IC50 (HepG2) | IC50 [1] | IC50 (MCF7) | IC50 (MDA-MB-231) | inhibition at 20 µg/mL (NUGC-3 [2]) | inhibition at 4 µg/mL (NUGC-3 [3]) | inhibition at 20 µg/mL [4] | inhibition at 4 µg/mL [5] | T/C (P388)
COc1ccc2c(c1O)[C@]13CCN[C@@H](C2)C1C(OC)[C@@H](O)[C@@H](O)C3 (some centres not stated) | 2 µg/mL (≈ 5.96 µM) | 2 µg/mL (≈ 5.96 µM) | 2 µg/mL (≈ 5.96 µM) | 1.2 µg/mL (≈ 3.58 µM) | 96% | 82% | 84% | 82% | 166%
COc1cc2c(c(OC)c1OC)CCN1C(=O)c3c(ccc(OC)c3OC)C[C@@H]21 | 23.5 µg/mL (≈ 58.8 µM) | > 30 µg/mL | > 30 µg/mL | > 30 µg/mL | – | – | – | – | –
COc1ccc2cc1Oc1ccc(cc1)C[C@H]1c3cc(O)c(c(OC)c3CC[N+]1(C)C)Oc1cc3c(cc1OC)CC[N+](C)=C3C2.[Cl-].[Cl-] | > 30 µg/mL | > 30 µg/mL | > 30 µg/mL | > 30 µg/mL | – | – | – | – | –
COc1cc2c3c4c1Oc1cc5c(cc1O4)C(=NCC5)Cc1ccc(O)c(c1)Oc1ccc(cc1)C[C@@H]3N(C)CC2 [DEHYDROAPATELINE] | 3.61 µg/mL (≈ 6.6 µM) | 4.82 µg/mL (≈ 8.82 µM) | 16.3 µg/mL (≈ 29.8 µM) | 4.71 µg/mL (≈ 8.62 µM) | 98% | 0% | 98% | 0% | –
COc1ccc2cc1Oc1ccc(cc1)C[C@H]1c3c(cc(OC)c4c3Oc3cc5c(cc3O4)CCN(C)[C@H]5C2)CCN1C [ISOTRILOBINE] | 0.6 µg/mL (≈ 1.04 µM) | 0.75 µg/mL (≈ 1.3 µM) | 3.9 µg/mL (≈ 6.76 µM) | 1.6 µg/mL (≈ 2.77 µM) | 100% | 0% | 100% | 79% | –
CC(=O)O[C@H]1C(=O)[C@@]2(C)[C@H]([C@H](OC(=O)c3ccccc3)[C@]3(O)C[C@H](OC(=O)[C@H](O)[C@@H](NC(=O)c4ccccc4)c4ccccc4)C(C)=C1C3(C)C)[C@]1(OC(C)=O)CO[C@@H]1C[C@@H]2O [PACLITAXEL] | 0.18 µg/mL (≈ 0.211 µM) | 0.08 µg/mL (≈ 0.0937 µM) | 0.14 µg/mL (≈ 0.164 µM) | 0.12 µg/mL (≈ 0.141 µM) | – | – | – | – | –
